Experiment [1] relates to HaCaT. Kind of experiment: Growth inhibition of human HaCaT cells assessed as lactate dehydrogenase release at 2 uM after 4 hrs by UV method. The class given is functional. Summed up: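 HaCaT cells were exposed to compound at 2 µM for 4 h at 37 °C. Extracellular LDH activity in the medium was measured by the UV method with pyruvate and NADH. Values were compared against vehicle controls (n = 3).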

The subject of experiment [2] is HaCaT. Kind of experiment: Antiproliferative activity against human HaCaT cells. The class given is functional, cell-based. Put shortly:
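HaCaT keratinocytes were seeded at 2.5 × 10^4 per well in DMEM and grown 24 h. Cells were trypsinized (0.5% trypsin, 0.2% EDTA, 20 min, 37 °C) and counted by phase contrast microscopy. Inhibition was taken relative to vehicle (n = 3). IC50 was interpolated from a log concentration-response using ≥4 concentrations.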

For the compound `CC(=O)C1=C(O)C=C2Oc3c(C(C)=O)c(O)c(C)c(O)c3[C@@]2(C)C1=O` [(+)-USNIC ACID], the Activity in experiment [1] turned out to be 168 mU/mL. In experiment [2], the IC50 (usually the concentration at which inhibition is half-maximal) is 2100 nM.
In the same order, the values of `O=C1c2c(O)cccc2Cc2cccc(O)c21` [ANTHRALIN] are 294 mU/mL and 700 nM.
`COC(=O)c1c(C)cc(OC(=O)c2c(C)cc(O)c(C=O)c2O)c(C)c1O` [ATRANORIN] yielded an IC50 in experiment [2] of over 5000 nM.
On to `COC(=O)c1c(C)cc(O)c(C)c1O` [ATRARIC ACID], for which, in experiment [2], the IC50 is over 5000 nM.
Regarding `COc1cc(C)c(C(=O)Oc2cc(C)c(C(=O)O)c(O)c2C)c(OC)c1C` [DIFFRACTAIC ACID], the Activity in experiment [1] was 136 mU/mL. The same compound yielded a half-maximal inhibitory concentration (IC50) in experiment [2] of 2600 nM.
On to `CCOC(=O)c1c(C)cc(O)c(C=O)c1O` [ETHYL HEMATOMMATE], for which the IC50 in experiment [2] was over 5000 nM.
For `Cc1cc(OC(=O)c2c(C)cc(OC(=O)c3c(C)cc(O)cc3O)cc2O)cc(O)c1C(=O)O` [GYROPHORIC ACID], the Activity in experiment [1] was determined as 138 mU/mL. Besides, the IC50 in experiment [2] came to 1700 nM.
Regarding `C=C1C(=O)O[C@@H](CCCCCCCCCCCCC)[C@@H]1C(=O)O` [PROTOLICHESTERINIC ACID], the IC50 in experiment [2] was over 5000 nM.

The record behind these values is ChEMBL document CHEMBL1141858, “Lichen metabolites. 2. Antiproliferative and cytotoxic activity of gyrophoric, usnic, and diffractaic acid on human keratinocyte growth” (J Nat Prod, 1999).
